Source: ChEMBL document CHEMBL3616433, “Synthesis and anti-cancer potential of the positional isomers of NOSH-aspirin (NBS-1120) a dual nitric oxide and hydrogen sulfide releasing hybrid” (Bioorg Med Chem Lett, 2015)
Activity calls are given as the source filed them. The rule behind the calls is not given here.

Key:
[1] = system: HT-29; assay: Cytotoxicity against human HT-29 cells assessed as reduction in PCNA expression after 24 hrs by ELISA; type: functional, cell-based
Procedure, shortened: (§1)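 HT-29 cells (1×10^6 cells/mL) exposed to a range of concentrations for 24 h. PCNA antigen was quantified by ELISA kit per the manufacturer's protocol and expressed as % of vehicle-treated cells. Mean ± SEM of 3 experiments run in duplicate; ANOVA with Tukey's test.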

[2] = system: HT-29; assay: Cell cycle arrest in human HT-29 cells assessed as reduction in G2/M phase at 100 nM after 24 hrs using propidium iodide by flow cytometry (reference value: 28.5%); type: functional; set-up: scale not given: the % may be the effect or the level left
Procedure, shortened: (§2)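 HT-29 cells (0.5×10^6) treated 24 h, then trypsinized, fixed in 70% ethanol (10 min, −20°C), held in PBS/1% FBS/0.5% NP-40 on ice 5 min, and stained with propidium iodide 40 µg/mL plus RNase IIA 200 µg/mL. Flow cytometry within 30 min, >10,000 events per subset. Phase percentages were taken from DNA-content histograms. Representative of two experiments agreeing within 10%.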

[3] = system: HT-29; assay: Induction of apoptosis in human HT-29 cells assessed as early apoptotic cells at 100 nM after 24 hrs using annexin-V staining by flow cytometry relative to control; type: functional
Procedure, shortened: (§3)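 HT-29 cells (0.5×10^6 cells/mL) treated 24 h, washed, and resuspended in Annexin binding buffer (HEPES pH 7.4, NaCl, CaCl2). They were stained with Annexin V-FITC (final 0.5 µg/mL) and propidium iodide (final 20 µg/mL) for 5–15 min at room temperature in the dark, then analysed by flow cytometry for early apoptotic cells. Mean ± SEM of 3 experiments in duplicate.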

[4] = system: HT-29; assay: Cell cycle arrest in human HT-29 cells assessed as reduction in G2/M phase at 50 nM after 24 hrs using propidium iodide by flow cytometry (reference value: 28.5%); type: functional; set-up: scale not given: the % may be the effect or the level left; procedure, shortened: as §2
[5] = system: HCT-15; assay: Cytotoxicity against human HCT15 cells assessed as growth inhibition after 24 hrs by MTT assay; type: functional, cell-based; settings: HCT-15, 24 h
Procedure, shortened: (§4)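 Cells grown in RPMI 1640 with 10% FBS, penicillin/streptomycin, at 37°C and 5% CO2. Compounds came from 100 mM DMSO stocks, with final DMSO 1% in all media. Growth was read by colorimetric MTT kit after 24 h. IC50 came from dose-response curves. Mean ± SEM of three to five experiments, each in triplicate.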

[6] = system: HT-29; assay: Cytotoxicity against human HT-29 cells assessed as reduction in PCNA expression at 50 nM after 24 hrs by ELISA relative to vehicle treated control; type: functional; set-up: scale not given: the % may be the effect or the level left; procedure, shortened: as §1
[7] = system: HT-29; assay: Induction of apoptosis in human HT-29 cells assessed as early apoptotic cells at 10 nM after 24 hrs using annexin-V staining by flow cytometry relative to control; type: functional; procedure, shortened: as §3
[8] = system: HT-29; assay: Induction of ROS generation in human HT-29 cells assessed as increase in intracellular superoxide anion level at 50 nM after 1 hr using DHE staining by flow cytometry relative to control
[9] = system: HT-29; assay: Cytotoxicity against human HT-29 cells assessed as reduction in PCNA expression at 25 nM after 24 hrs by ELISA relative to vehicle treated control; type: functional; set-up: scale not given: the % may be the effect or the level left; procedure, shortened: as §1
[10] = system: HT-29; assay: Induction of ROS generation in human HT-29 cells assessed as increase in intracellular peroxide level at 50 nM after 1 hr using DCFDA staining by flow cytometry relative to control; type: functional
Procedure, shortened: (§5)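 Plate HT-29 cells at 0.3×10^6/well for 24 h, then treat 1 h. Trypsinize, wash in PBS, and incubate with DCFDA (10 µM) 30 min at 37°C in the dark. Read fluorescence by flow cytometry as fold over basal. Mean ± SEM of three independent experiments.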

[11] = system: HT-29; assay: Cell cycle arrest in human HT-29 cells assessed as reduction in S phase at 100 nM after 24 hrs using propidium iodide by flow cytometry (reference value: 31.9%); type: functional; set-up: scale not given: the % may be the effect or the level left; procedure, shortened: as §2
[12] = system: HT-29; assay: Cell cycle arrest in human HT-29 cells assessed as accumulation at G0/G1 phase at 50 nM after 24 hrs using propidium iodide by flow cytometry (reference value: 39.6%); type: functional; procedure, shortened: as §2
[13] = system: HT-29; assay: Cell cycle arrest in human HT-29 cells assessed as reduction in S phase at 50 nM after 24 hrs using propidium iodide by flow cytometry (reference value: 31.9%); type: functional; set-up: scale not given: the % may be the effect or the level left; procedure, shortened: as §2
[14] = system: HT-29; assay: Cell cycle arrest in human HT-29 cells assessed as accumulation at G0/G1 phase at 100 nM after 24 hrs using propidium iodide by flow cytometry (reference value: 39.6%); type: functional; procedure, shortened: as §2
[15] = system: HT-29; assay: Cytotoxicity against human HT-29 cells assessed as reduction in PCNA expression at 100 nM after 24 hrs by ELISA relative to vehicle treated control; type: functional; set-up: scale not given: the % may be the effect or the level left; procedure, shortened: as §1
[16] = system: HT-29; assay: Cytotoxicity against human HT-29 cells assessed as reduction in PCNA expression at 10 nM after 24 hrs by ELISA relative to vehicle treated control; type: functional; set-up: scale not given: the % may be the effect or the level left; procedure, shortened: as §1
[17] = system: HT-29; assay: Induction of apoptosis in human HT-29 cells assessed as early apoptotic cells at 25 nM after 24 hrs using annexin-V staining by flow cytometry relative to control; type: functional; procedure, shortened: as §3
[18] = system: HT-29; assay: Induction of apoptosis in human HT-29 cells assessed as early apoptotic cells at 50 nM after 24 hrs using annexin-V staining by flow cytometry relative to control; type: functional; procedure, shortened: as §3
[19] = system: HT-29; assay: Cytotoxicity against human HT-29 cells assessed as growth inhibition after 24 hrs by MTT assay; type: functional, cell-based; settings: HT-29, 24 h; procedure, shortened: as §4
[20] = system: HT-29; assay: Induction of apoptosis in human HT-29 cells assessed as early apoptotic cells at 100 to 1000 nM after 24 hrs using annexin-V staining by flow cytometry relative to control; type: functional, cell-based; procedure, shortened: as §3
[21] = system: HT-29; assay: Induction of ROS generation in human HT-29 cells assessed as increase in intracellular superoxide anion level at 500 nM after 1 hr using DHE staining by flow cytometry relative to control; type: functional
Procedure, shortened: (§6)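 HT-29 cells (0.3×10^6/well) plated for 24 h, then treated 1 h. They were trypsinized, PBS-washed, and loaded with dihydroethidium (5 µM) for 30 min at 37°C in the dark. Superoxide fluorescence was measured by flow cytometry relative to basal. Mean ± SEM of three independent experiments.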

[22] = system: HT-29; assay: Cell cycle arrest in human HT-29 cells assessed as accumulation at G2/M phase at 1 to 2 times IC50 after 24 hrs using propidium iodide by flow cytometry; type: functional, cell-based; settings: in the assay text read “G0/G1 phase” for “G2/M phase”; procedure, shortened: as §2
[23] = system: HT-29; assay: Cell cycle arrest in human HT-29 cells assessed as accumulation at G0/G1 phase at 1 to 2 times IC50 after 24 hrs using propidium iodide by flow cytometry; type: functional, cell-based; procedure, shortened: as §2
[24] = system: HT-29; assay: Cell cycle arrest in human HT-29 cells assessed as accumulation at S phase at 1 to 2 times IC50 after 24 hrs using propidium iodide by flow cytometry; type: functional, cell-based; procedure, shortened: as §2
[25] = system: HT-29; assay: Cytotoxicity against human HT-29 cells assessed as reduction in PCNA expression at 100 to 1000 nM after 24 hrs by ELISA relative to vehicle treated control; type: functional, cell-based; procedure, shortened: as §1
[26] = system: HT-29; assay: Induction of ROS generation in human HT-29 cells assessed as increase in intracellular peroxide level at 500 nM after 1 hr using DCFDA staining by flow cytometry relative to control; type: functional; procedure, shortened: as §5
[27] = system: HT-29; assay: Induction of apoptosis in human HT-29 cells assessed as early apoptotic cells at 50 to 500 nM after 24 hrs using annexin-V staining by flow cytometry relative to control; type: functional, cell-based; procedure, shortened: as §3
[28] = system: HT-29; assay: Induction of ROS generation in human HT-29 cells assessed as increase in intracellular peroxide level at 250 nM after 1 hr using DCFDA staining by flow cytometry relative to control; type: functional; procedure, shortened: as §5
[29] = system: HT-29; assay: Cell cycle arrest in human HT-29 cells assessed as accumulation at G0/G1 phase at 1 to 2 times IC50 after 24 hrs using propidium iodide by flow cytometry
[30] = system: HT-29; assay: Cytotoxicity against human HT-29 cells assessed as reduction in PCNA expression at 50 to 500 nM after 24 hrs by ELISA relative to vehicle treated control; type: functional, cell-based; procedure, shortened: as §1
[31] = system: HT-29; assay: Induction of ROS generation in human HT-29 cells assessed as increase in intracellular superoxide anion level at 250 nM after 1 hr using DHE staining by flow cytometry relative to control; type: functional; procedure, shortened: as §6

## O=C(CCCO[N+](=O)[O-])Oc1ccccc1C(=O)Oc1ccc(-c2cc(=S)ss2)cc1
[1]
  Activity: Dose-dependent effect
[2]
  Activity: 9.9%
[3]
  Activity: 78%
[4]
  Activity: 20.3%
[5]
  IC50: 0.057 µM
[6]
  Activity: 48%
[7]
  Activity: 15%
[8]
  fold change (FC): 18
[9]
  Activity: 65%
[10]
  fold change (FC): 16
[11]
  Activity: 18.2%
[12]
  Activity: 53.6%
[13]
  Activity: 26.1%
[14]
  Activity: 71.9%
[15]
  Activity: 20%
[16]
  Activity: 80%
[17]
  Activity: 35%
[18]
  Activity: 65%

## COc1ccc(OC(=O)CCCO[N+](=O)[O-])c(C(=O)Oc2ccc(-c3cc(=S)ss3)cc2)c1
[19]
  IC50: 0.2 µM
[5]
  IC50: 0.38 µM

## O=C(CCCO[N+](=O)[O-])Oc1ccc(C(=O)Oc2ccc(-c3cc(=S)ss3)cc2)cc1Cl
[19]
  IC50: 0.06 µM
[5]
  IC50: 0.33 µM

## O=C(CCCO[N+](=O)[O-])Oc1ccc(C(=O)Oc2ccc(-c3cc(=S)ss3)cc2)cc1
[19]
  IC50: 0.45 µM
[5]
  IC50: 0.38 µM
[20]
  Activity: Active
[21]
  fold change (FC): 10
[22]
  Activity: Active
[23]
  Activity: Active
[24]
  Activity: Active
[25]
  Activity: Active
[26]
  fold change (FC): 11

## COc1cc(C(=O)Oc2ccc(-c3cc(=S)ss3)cc2)ccc1OC(=O)CCCO[N+](=O)[O-]
[19]
  IC50: 0.13 µM
[5]
  IC50: 0.22 µM

## O=C(CCCO[N+](=O)[O-])Oc1cccc(C(=O)Oc2ccc(-c3cc(=S)ss3)cc2)c1Cl
[19]
  IC50: 0.21 µM
[5]
  IC50: 0.14 µM

## O=C(CCCO[N+](=O)[O-])Oc1ccc(Cl)cc1C(=O)Oc1ccc(-c2cc(=S)ss2)cc1
[19]
  IC50: 0.4 µM
[5]
  IC50: 0.17 µM

## O=C(CCCO[N+](=O)[O-])Oc1cccc(C(=O)Oc2ccc(-c3cc(=S)ss3)cc2)c1
[27]
  Activity: Active
[19]
  IC50: 0.22 µM
[5]
  IC50: 0.11 µM
[28]
  fold change (FC): 15
[23]
  Activity: Active
[29]
  Activity: Active
[30]
  Activity: Active
[24]
  Activity: Active
[31]
  fold change (FC): 21

## COc1ccc(C(=O)Oc2ccc(-c3cc(=S)ss3)cc2)cc1OC(=O)CCCO[N+](=O)[O-]
[19]
  IC50: 0.43 µM
[5]
  IC50: 0.33 µM

## CC(=O)Oc1ccccc1C(=O)O [ASPIRIN]
[19]
  IC50: > 5000 µM
[5]
  IC50: > 5000 µM
